In ChEMBL document CHEMBL1135407, “Structure-based design of a parallel synthetic array directed toward the discovery of irreversible inhibitors of human rhinovirus 3C protease” (J Med Chem, 2002):

What was measured:
[1] = target: T1, Human rhinovirus A protease (Human rhinovirus sp., UniProt Q4U254); test: Inhibition of Human Rhinovirus 14 (HRV14) Protease 3C
T1 sequence (Q4U254 whole entry): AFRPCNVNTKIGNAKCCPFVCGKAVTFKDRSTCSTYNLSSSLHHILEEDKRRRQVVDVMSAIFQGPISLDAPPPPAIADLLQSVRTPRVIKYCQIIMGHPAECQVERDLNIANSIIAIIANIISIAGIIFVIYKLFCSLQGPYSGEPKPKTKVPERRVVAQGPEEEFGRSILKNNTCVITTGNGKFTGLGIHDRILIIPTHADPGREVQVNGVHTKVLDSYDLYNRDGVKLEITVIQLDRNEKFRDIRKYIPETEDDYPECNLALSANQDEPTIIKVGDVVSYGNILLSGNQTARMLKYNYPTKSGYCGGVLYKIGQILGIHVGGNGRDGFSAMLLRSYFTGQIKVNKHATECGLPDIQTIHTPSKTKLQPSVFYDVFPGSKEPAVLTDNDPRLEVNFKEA

[2] = target: T2, Human rhinovirus A protease (Human rhinovirus sp.) (UniProt Q4U254); test: Rate of inactivation of Human Rhinovirus 14 (HRV14) Protease 3C
T2 sequence (whole entry): T1 sequence (Q4U254 whole entry)
Outline: (§1)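 Irreversible (Michael acceptor) inactivation of HRV-14 3C protease, reported as a second-order rate of inactivation in M^-1 sec^-1.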

HeLa = test: 50% cytotoxic concentration required to inhibit HRV-14 infected H1HeLa cells; assay type: functional; conditions: Homo sapiens
[3] = target: T2, Human rhinovirus A protease (Human rhinovirus sp.); test: Ability to inactivate Human Rhinovirus 2 Protease 3C
[4] = target: T1, Human rhinovirus A protease; test: 50% effective concentration required to inhibit Human Rhinovirus 2 Protease 3C
[5] = target: T2, Human rhinovirus A protease (Human rhinovirus sp.); test: Evaluated for the rate of inactivation of Human Rhinovirus 14 (HRV14) Protease 3C; outline: as §1
[6] = target: T1, Human rhinovirus A protease; test: 50% effective concentration required to inhibit Human Rhinovirus 89 Protease 3C
[7] = target: T2, Human rhinovirus A protease (Human rhinovirus sp.); test: Ability to inactivate Human Rhinovirus 16 Protease 3C
[8] = target: T1, Human rhinovirus A protease; test: 50% effective concentration required to inhibit Human Rhinovirus 10 Protease 3C
[9] = target: T1, Human rhinovirus A protease; test: 50% effective concentration required to inhibit Human Rhinovirus 16 Protease 3C
[10] = target: T2, Human rhinovirus A protease (Human rhinovirus sp.); test: Ability to inactivate Human Rhinovirus 89 Protease 3C
[11] = target: T1, Human rhinovirus A protease; test: 50% effective concentration required to inhibit Human Rhinovirus 1A Protease 3C

Compound | EC50 [1] | K obs / 1 [2] | CC50 (HeLa) | also measured
CCOC(=O)/C=C/[C@H](C[C@@H]1CCNC1=O)NC(=O)/C=C/c1ccc2c(c1)OCO2 | 1.81 µM | 1960 M⁻¹ s⁻¹ | > 10 µM | –
CCOC(=O)/C=C/[C@H](C[C@@H]1CCNC1=O)NC(=O)c1ccc2ccccc2c1 | 0.15 µM | 1090 M⁻¹ s⁻¹ | > 100 µM | K obs / 1 [3]: 110 M⁻¹ s⁻¹; EC50 [4]: 1.4 µM
CCOC(=O)/C=C/[C@H](C[C@@H]1CCNC1=O)NC(=O)/C=C/c1cccc(Br)c1 | 1.4 µM | – | > 10 µM | K obs / 1 [5]: 2560 M⁻¹ s⁻¹
CCOC(=O)/C=C/[C@H](C[C@@H]1CCNC1=O)NC(=O)c1cc(-c2ccccc2)oc1C | 1.94 µM | 4740 M⁻¹ s⁻¹ | > 100 µM | –
CCOC(=O)/C=C/[C@H](C[C@@H]1CCNC1=O)NC(=O)/C=C/c1cc2c(cc1Br)OCO2 | 0.49 µM | 14400 M⁻¹ s⁻¹ | > 100 µM | –
CCOC(=O)/C=C/[C@H](CCC(N)=O)NC(=O)C(Cc1ccccc1)NC(=O)[C@H](CC(C)C)NC(=O)OCc1ccccc1 (stereo partly specified) | 0.54 µM | 25000 M⁻¹ s⁻¹ | > 100 µM | EC50 [6]: 6.3 µM; K obs / 1 [3]: 2000 M⁻¹ s⁻¹; EC50 [4]: 1.6 µM; K obs / 1 [7]: 6530 M⁻¹ s⁻¹; EC50 [8]: 0.6 µM; EC50 [9]: 2.3 µM; K obs / 1 [10]: 3440 M⁻¹ s⁻¹
CCOC(=O)/C=C/[C@H](C[C@@H]1CCNC1=O)NC(=O)/C=C/c1cc(Br)ccc1Br | – | 6850 M⁻¹ s⁻¹ | – | –
CCOC(=O)/C=C/[C@H](C[C@@H]1CCNC1=O)NC(=O)C1=Cc2cc(Cl)ccc2OC1 | 0.16 µM | 19700 M⁻¹ s⁻¹ | > 100 µM | K obs / 1 [3]: 385 M⁻¹ s⁻¹; EC50 [4]: 0.65 µM; EC50 [11]: 5.1 µM; K obs / 1 [7]: 2200 M⁻¹ s⁻¹; EC50 [8]: 0.46 µM
CCOC(=O)/C=C/[C@H](C[C@@H]1CCNC1=O)NC(=O)/C=C/c1ccc(F)c(Br)c1 | 0.63 µM | 2860 M⁻¹ s⁻¹ | > 100 µM | –
CCOC(=O)/C=C/[C@H](C[C@@H]1CCNC1=O)NC(=O)C1=Cc2ccccc2OC1 | 1.19 µM | 886 M⁻¹ s⁻¹ | > 100 µM | –
CCOC(=O)/C=C/[C@H](C[C@@H]1CCNC1=O)NC(=O)/C=C/c1ccc(C)c(Br)c1 | 1.29 µM | 4080 M⁻¹ s⁻¹ | > 10 µM | –
CCOC(=O)/C=C/[C@H](C[C@@H]1CCNC1=O)NC(=O)c1ccc2cc(C)ccc2c1 | 0.88 µM | 5000 M⁻¹ s⁻¹ | > 100 µM | –
CCOC(=O)/C=C/[C@H](C[C@@H]1CCNC1=O)NC(=O)c1ccc2ccc(Br)cc2c1 | 0.18 µM | 31400 M⁻¹ s⁻¹ | > 50 µM | –
CCOC(=O)/C=C/[C@H](C[C@@H]1CCNC1=O)NC(=O)C1=Cc2cc(Br)ccc2OC1 | 0.18 µM | 25000 M⁻¹ s⁻¹ | > 100 µM | K obs / 1 [3]: 372 M⁻¹ s⁻¹; EC50 [8]: 0.55 µM
